The list is not random: actives were taken first. Their share in the collection is about 3.1%.
MEKK3 PB1 HTS = MEKK3-MEK5 PB1 interaction, increase or decrease | Q99759 | bead-based flow cytometry, Alexa488-MEK5 binding to MEKK3; actives lie on both sides; 0 = blocked by unlabeled MEK5, 100 = vehicle | binding response (% of control), % at 10 µM | 1.4% of 290,000 active | AID 1529;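 active means binding response more than 3 SD above or below the average of its plate-row segment, actives on both sides; inconclusive means wells at one plate position flagged as instrument error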;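 further: Alexa488 bead fluorescence after subtracting the streptavidin-only scavenger bead signal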
UBC13 polyUb = blocks human UBC13 polyubiquitin chain formation. 0.47% of 330,000 active. inhibition, % at 20 µM. TR-FRET; in the data active means inhibition above about 45%, passing the limit was not always enough; inconclusive means no clear call, values can overlap the other calls
PREPL inh = inhibitors of human prolyl oligopeptidase-like enzyme PREPL | Q4J6C6 | recombinant PREPL, fluorescence polarization activity-based probe | inhibition, % at 5.96 µM | 0.68% of 320,000 active | AID 2751; in the data active means inhibition above about 43%;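 further: 0% = enzyme with DMSO and 100% = wells lacking enzyme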
Target sequence (Q4J6C6 whole entry, looked up): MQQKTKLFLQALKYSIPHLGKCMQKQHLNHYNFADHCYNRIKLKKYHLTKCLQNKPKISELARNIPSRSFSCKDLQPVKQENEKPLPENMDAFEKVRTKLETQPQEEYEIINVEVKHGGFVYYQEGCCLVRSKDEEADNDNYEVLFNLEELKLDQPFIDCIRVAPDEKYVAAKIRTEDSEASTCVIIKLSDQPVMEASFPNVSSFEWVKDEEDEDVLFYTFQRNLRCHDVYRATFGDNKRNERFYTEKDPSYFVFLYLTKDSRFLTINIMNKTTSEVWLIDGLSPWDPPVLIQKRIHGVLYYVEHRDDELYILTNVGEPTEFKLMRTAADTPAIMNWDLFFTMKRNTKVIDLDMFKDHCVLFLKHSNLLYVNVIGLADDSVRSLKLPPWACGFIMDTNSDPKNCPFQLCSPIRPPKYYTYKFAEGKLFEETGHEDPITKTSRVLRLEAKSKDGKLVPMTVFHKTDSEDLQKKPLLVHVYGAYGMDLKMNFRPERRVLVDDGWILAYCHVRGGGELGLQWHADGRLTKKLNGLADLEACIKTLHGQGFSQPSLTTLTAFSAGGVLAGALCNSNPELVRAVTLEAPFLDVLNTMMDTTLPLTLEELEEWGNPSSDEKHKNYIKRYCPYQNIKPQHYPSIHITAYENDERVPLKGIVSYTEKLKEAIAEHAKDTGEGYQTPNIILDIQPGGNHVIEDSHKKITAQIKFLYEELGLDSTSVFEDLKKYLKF
MEKK2mut PB1 HTS = signal of MEK5 binding to mutant human MEKK2 PB1 domain | bead flow cytometry, Alexa488-MEK5 binding to MEKK2 mutant | percent response, % at 10 µM | 0.35% of 290,000 active | AID 1530; in the data active means percent response above about 24%, passing the limit was not always enough
Apaf1 inhib = blocks human Apaf-1 apoptosome activity | inhibition, % at 20 µM | 0.71% of 330,000 active | O14727 | reconstituted apoptosome caspase-3 activity, DEVD-Rh110 fluorescence; active means inhibition of at least 40% at 20 µM;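 further: plate controls were DMSO wells for no effect and DEVD-CHO caspase inhibitor wells for full effect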
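Assay system: Apoptosome proteins | Medium: pH 7.5 Hepes buffer with CHAPS, BSA, DTT | Also added: Cytochrome c and DEVD-Rh110 substrate | Times: 30 min plus 50 min, RT | Detection: Rhodamine 110 fluorescence at Ex 480/Em 540 nm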
MEKK2 WT-MEK5 = raises or lowers MEK5 binding to wildtype human MEKK2 PB1 domain; Q9Y2U5; bead flow cytometry, Alexa488-MEK5 binding to MEKK2 WT; actives lie on both sides; binding response (% of control), % at 10 µM; 1.1% of 290,000 active; in the data active means binding response below about 67% or above about 130%; inconclusive means no clear call, values can overlap the other calls; inactive means in between
Apaf-1 inh conf = Apaf-1 inhibition, single-dose confirmed; reconstituted apoptosome, caspase-3 DEVD-Rh110 fluorescence; inhibition, % at 20 µM; shares compounds with Apaf1 inhib; 25% of 1,800 active;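 active means mean inhibition of at least 40% at 20 µM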;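 further: plate controls were DMSO wells for no effect and DEVD-CHO caspase inhibitor control wells for full effect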
Rh110 quench = counter-screen for Apaf-1 inhibitors: fluorescence interference; shares compounds with Apaf1 inhib; Rh110 fluorescence interference, quenched caspase reaction; activation (fluorescence interference), % at 20 µM; 1,800 tested, under 10 active;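 active means signal rise of 40% or more at 20 µM, treated as a fluorescence artifact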
Fluor interf inh = Apaf-1 inhibitor counter-screen fluorescence artifact; shares compounds with Apaf1 inhib; fluorescence interference counterscreen, Apaf-1 assay format; IC50, µM; 460 tested, under 10 active; AID 588538; call rule not given here
The depositor's hits bear a star; ? = inconclusive; · = no result given.

SMILES	MEKK3 PB1 HTS	UBC13 polyUb	PREPL inh	MEKK2mut PB1 HTS	Apaf1 inhib	MEKK2 WT-MEK5	Apaf-1 inh conf	Rh110 quench	others
CC1=NN(c2ccc(C(=O)O)c(N)c2)C(=O)C1	98	-42	11	-6	62*	100	7	-2
O=C(COC(=O)CNC(=O)c1ccc(Cl)c([N+](=O)[O-])c1)NCC1CCCO1 (centres undefined)	·	4	5	·	2	·	·	·
Nc1cccc2nsnc12	99	-37	2	2	68*	103	14	-5
O=C(Nc1cccc(S(=O)(=O)N2CCOCC2)c1)C1=NN(c2ccccc2)C(=O)CC1	99	-6	8	-1	8	98	·	·
Cc1ccc(S(=O)(=O)N2CCN(C(=O)CNC(=O)c3sc4ccccc4c3Cl)CC2)cc1	·	1	-17	·	6	·	·	·
COc1ccc(C(CCN2CCOCC2)c2c(OC)cc(OC)c3c(-c4ccccc4)cc(=O)oc23)cc1 (centres undefined)	·	·	·	·	53*	·	2	7
COc1ccccc1OCC(=O)NCC1CCCN(C(=O)c2ccccc2SC)C1 (centres undefined)	100	3	0	-2	51*	99	10	-1
COc1ccc(/C=C2/C(=O)N(c3ccccc3)N=C2C)cc1	·	-36	12	·	96*	·	16	-2
CC1CC2(CCCCC2)N2C(=O)C(=O)c3cccc1c32 (centres undefined)	101	-11	13	6	41*	98	41*	5	Fluor interf inh=>100
CCOC(=O)c1nn(-c2ccccc2C)c(=O)c2c(N)scc12	109	1	4	-1	47*	103	12	-15
CC(C)[C@@H]1CC[C@@H](C)C[C@H]1OC(=O)C[n+]1cc(-c2ccc(Cl)cc2)n2c1CCCCC2	100	25	41	10	18	129	·	·
CC[n+]1c(/C=C/Nc2ccccc2)oc2ccc(OC)cc21	104	-13	29	0	15	102	·	·
COc1cccc2cc(C(=O)NCc3ccc(Cl)cc3)c(=N)oc12	104	-10	5	4	42*	103	24	11
COc1ccccc1NC(=O)c1ccc(NC(=O)c2nc3nccc(C)n3n2)cc1	·	3	3	·	-4	·	·	·
O=C(c1ccc(Cl)c(S(=O)(=O)N2CCCCCC2)c1)N1CCCC(C(F)(F)F)C1 (centres undefined)	·	12	4	·	60*	·	34	-1
CCC(C)c1ccccc1NC(=O)c1cccc(-n2cnnn2)c1 (centres undefined)	·	3	10	·	-3	·	·	·
COc1ccc(Nc2ccnc3ccccc23)cc1	113	2	8	16	-16	119	·	·
Oc1cccc(C=NCc2ccccc2)c1O	102	-23	25	3	82*	100	8	-6
COc1ccc(CNC(=O)c2c(C)oc3c2C(=O)c2ccccc2C3=O)cc1	107	-35	29	12	67*	103	71*	12	Fluor interf inh=>100
O=C(COC(=O)c1ccccc1O)NC(=O)NCc1ccccc1	·	?	·	·	-8	·	·	·
CCCNc1c(F)c(F)c2c(C)c3ccccc3nc2c1F	94	-25	13	0	51*	89	33	4
COc1ccc2nc(NC(=O)CCNC(=O)c3ccccc3Cl)sc2c1	103	44	12	-1	6	97	·	·
COC(=O)C1(CCSC)NC(c2ccc(O)c(OC)c2)C2C(=O)N(c3ccc(C)cc3)C(=O)C21 (centres undefined)	108	-1	-3	-9	-2	100	·	·
CCCCOc1ccc(C(=O)NCC(=O)NCC(c2cccs2)N2CCOCC2)cc1 (centres undefined)	·	18	6	·	41*	·	42*	13	Fluor interf inh=>100
CC1=NN(c2ccc(S(=O)(=O)O)cc2Cl)C(=O)C1	102	-12	-2	-10	66*	88	19	-3
SMILES	MEKK3 PB1 HTS	UBC13 polyUb	PREPL inh	MEKK2mut PB1 HTS	Apaf1 inhib	MEKK2 WT-MEK5	Apaf-1 inh conf	Rh110 quench	others
CCN(CC)c1ccc(S(=O)(=O)N2CCCCC2)cc1NC(=O)C1CSC2(C)CCC(=O)N12 (centres undefined)	·	32	16	·	51*	·	5	2
Nc1nnc(CSCc2ccc(Cl)cc2)s1	97	-11	-2	0	8	99	·	·
CCOc1ccc2[nH]c(=O)c(C(c3nnnn3CC3CCCO3)N3CCc4ccccc4C3)cc2c1 (centres undefined)	96	-2	16	-1	27	96	·	·
COc1ccccc1C(=O)Nc1ccc(S(=O)(=O)Nc2cnc3ccccc3n2)cc1	103	-4	7	8	1	106	·	·
Clc1ccccc1C(c1ccccc1)(c1ccccc1)n1ccnc1	102	15	16	4	20	104	·	·
O=C(O)c1cccc(NC2=C(N3CCOCC3)C(=O)c3ccccc3C2=O)c1	100	-22	-4	4	84*	102	81*	-38	Fluor interf inh=>100
Cc1noc(C)c1COc1ccc(C(=O)N2CCC(C(N)=O)CC2)cc1	·	2	18	·	-1	·	·	·
O=[N+]([O-])c1c(Nc2ccccn2)cc(Cl)c2nonc12	98	-146	28	-1	91*	94	28	-2
O=C(OCc1nc2ccccc2s1)c1ccc([N+](=O)[O-])o1	103	-9	-28	0	69*	99	15	7
CCc1ccc(S(=O)(=O)Nc2cc(SCC(=O)O)c(O)c3ccccc23)cc1	105	-34	13	-9	71*	89	29	4
CN(C)CCN(C(=O)c1ccc2c(c1)CCCC2)c1nc2cc3c(cc2s1)OCCO3	102	41	-6	4	44*	118	25	9
O=c1[nH]c(Nc2ccccc2Cl)cc2ccccc12	104	-61	20	1	98*	100	79*	14	Fluor interf inh=>100
Cc1cc2ccccc2n1CCNC(=O)Cc1ccccc1	105	13	29	-4	29	82	·	·
Cc1cccc(C)c1NC(=O)NC1(C(=O)NCC2CCCO2)CCCCC1 (centres undefined)	99	-7	9	-6	5	96	·	·
O=C(Nc1ccccc1N1CCCC1)C1CCN(S(=O)(=O)c2cccc(C(F)(F)F)c2)CC1	·	-7	9	·	42*	·	7	15
CCOC(=O)c1nn(-c2ccccc2)c(=O)c2c(N)scc12	102	-24	6	6	56*	105	22	2

Bioassay records deposited in PubChem BioAssay by several laboratories.
